Test results: the M2OR odorant receptor database

Target: T1, UniProt Q8VFM8
T1 sequence (whole entry): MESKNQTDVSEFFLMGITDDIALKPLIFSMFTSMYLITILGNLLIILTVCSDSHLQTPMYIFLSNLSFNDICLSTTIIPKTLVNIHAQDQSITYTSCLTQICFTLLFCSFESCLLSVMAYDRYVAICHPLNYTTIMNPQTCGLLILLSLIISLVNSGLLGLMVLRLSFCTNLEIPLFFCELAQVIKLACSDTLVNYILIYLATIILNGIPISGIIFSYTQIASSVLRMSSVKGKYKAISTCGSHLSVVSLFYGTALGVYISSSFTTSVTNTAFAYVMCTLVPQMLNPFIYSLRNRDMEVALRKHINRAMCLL
Conditions: stereoisomer not certain
Method in brief: (§1)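 Each receptor–molecule pair is labelled responsive or non-responsive (inactive) according to whether the original authors judged the measured signal statistically different from baseline. The data were taken from the main text and supplementary material of published papers and checked for typos and inconsistencies. Assay methods differed by source, with transient luciferase assays in mammalian cell lines being common.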

SMILES	odorant receptor agonist call;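 further: active if original authors judged signal statistically different from baseline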
OCC=Cc1ccccc1	inactive
C1CCOC1	inactive
C=CC(=C)CCC=C(C)C	inactive
CCSSCC	inactive
CCC=CCCC=CC=O	inactive
COC(OC)c1ccccc1	inactive
Cc1ccc(C(C)C)cc1	inactive
C=C(CC)CCCC(C)(C)O	inactive
CCN(CC)CC	inactive
CC(C)CS	inactive
Cc1occc1SSc1ccoc1C	inactive
CCc1nccnc1CC	inactive
CC1(C)CC(=O)CC(=O)C1	inactive
C=C(C)C1CC=C(C)CC1 (centres undefined)	inactive
COc1nccnc1C(C)C	inactive
CC(=O)OCCc1ccccc1	inactive
CCCCCCCOC(=O)C(C)C	inactive

SMILES	odorant receptor agonist call;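 further: active if original authors judged signal statistically different from baseline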
C=CC(C)=CCC=C(C)CCC=C(C)C	inactive
CCCCCC(C)O (centres undefined)	inactive
CC(=O)OCc1ccc2c(c1)OCO2	inactive
CSSCc1ccco1	inactive
CCCCCCC(C=O)=Cc1ccccc1	inactive
CC(=O)C=CC1=C(C)CCCC1(C)C	inactive
CCc1ccc(O)cc1	inactive
C=C(C)C1CCC2(C)OC2C1 (centres undefined)	inactive
CCCCCOC(=O)CCC	inactive
CCCCCC(C=O)=Cc1ccccc1	inactive
CC(C)CCN	inactive
CCCCCC(=Cc1ccccc1)C(OC)OC	inactive
CCC=CCCCCC=O	inactive
O=C(O)CCCCCCCCC(=O)O	inactive
CCc1ccccc1O	inactive
C=C(C)C1CCC(C)C(O)C1 (centres undefined)	inactive

Target: T2, UniProt Q8VFP5
T2 sequence (whole entry): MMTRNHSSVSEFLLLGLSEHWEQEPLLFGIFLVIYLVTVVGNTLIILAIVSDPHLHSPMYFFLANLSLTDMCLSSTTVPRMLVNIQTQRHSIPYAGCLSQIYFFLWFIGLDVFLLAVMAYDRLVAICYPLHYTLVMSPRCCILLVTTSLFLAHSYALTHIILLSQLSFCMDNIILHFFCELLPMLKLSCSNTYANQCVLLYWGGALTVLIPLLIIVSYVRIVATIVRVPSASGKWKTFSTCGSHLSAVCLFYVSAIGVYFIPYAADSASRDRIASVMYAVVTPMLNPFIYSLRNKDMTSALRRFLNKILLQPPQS
Conditions: stereoisomer not certain
Method in brief: as §1

SMILES	odorant receptor agonist call;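 further: active if original authors judged signal statistically different from baseline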
OCC=Cc1ccccc1	inactive
C1CCOC1	inactive
C=CC(=C)CCC=C(C)C	inactive
CCSSCC	inactive
CCC=CCCC=CC=O	inactive
COC(OC)c1ccccc1	inactive
Cc1ccc(C(C)C)cc1	inactive
C=C(CC)CCCC(C)(C)O	inactive
CCN(CC)CC	inactive
CC(C)CS	inactive
Cc1occc1SSc1ccoc1C	inactive
CCc1nccnc1CC	inactive
CC1(C)CC(=O)CC(=O)C1	inactive
C=C(C)C1CC=C(C)CC1 (centres undefined)	inactive
COc1nccnc1C(C)C	inactive
CC(=O)OCCc1ccccc1	inactive
CCCCCCCOC(=O)C(C)C	inactive

SMILES	odorant receptor agonist call;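 further: active if original authors judged signal statistically different from baseline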
C=CC(C)=CCC=C(C)CCC=C(C)C	inactive
CCCCCC(C)O (centres undefined)	inactive
CC(=O)OCc1ccc2c(c1)OCO2	inactive
CSSCc1ccco1	inactive
CCCCCCC(C=O)=Cc1ccccc1	inactive
CC(=O)C=CC1=C(C)CCCC1(C)C	inactive
CCc1ccc(O)cc1	inactive
C=C(C)C1CCC2(C)OC2C1 (centres undefined)	inactive
CCCCCOC(=O)CCC	inactive
CCCCCC(C=O)=Cc1ccccc1	inactive
CC(C)CCN	inactive
CCCCCC(=Cc1ccccc1)C(OC)OC	inactive
CCC=CCCCCC=O	inactive
O=C(O)CCCCCCCCC(=O)O	inactive
CCc1ccccc1O	inactive
C=C(C)C1CCC(C)C(O)C1 (centres undefined)	inactive

Target: T3, UniProt Q8VG01
T3 sequence (whole entry): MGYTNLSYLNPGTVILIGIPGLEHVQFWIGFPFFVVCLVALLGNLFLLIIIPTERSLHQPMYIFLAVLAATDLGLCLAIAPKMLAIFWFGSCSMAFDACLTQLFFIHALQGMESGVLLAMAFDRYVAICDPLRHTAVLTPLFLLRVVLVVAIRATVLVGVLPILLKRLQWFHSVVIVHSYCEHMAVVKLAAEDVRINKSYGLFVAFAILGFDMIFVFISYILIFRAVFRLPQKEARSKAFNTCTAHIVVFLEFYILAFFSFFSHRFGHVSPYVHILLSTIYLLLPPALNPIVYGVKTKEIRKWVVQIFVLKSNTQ
Conditions: stereoisomer not certain
Method in brief: as §1

SMILES	odorant receptor agonist call;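 further: active if original authors judged signal statistically different from baseline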
OCC=Cc1ccccc1	inactive
C1CCOC1	inactive
C=CC(=C)CCC=C(C)C	inactive
CCSSCC	inactive
CCC=CCCC=CC=O	inactive
COC(OC)c1ccccc1	inactive
Cc1ccc(C(C)C)cc1	inactive
C=C(CC)CCCC(C)(C)O	inactive
CCN(CC)CC	inactive
CC(C)CS	inactive
Cc1occc1SSc1ccoc1C	inactive
CCc1nccnc1CC	inactive
CC1(C)CC(=O)CC(=O)C1	inactive
C=C(C)C1CC=C(C)CC1 (centres undefined)	inactive
COc1nccnc1C(C)C	inactive
CC(=O)OCCc1ccccc1	inactive
CCCCCCCOC(=O)C(C)C	inactive

SMILES	odorant receptor agonist call;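 further: active if original authors judged signal statistically different from baseline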
C=CC(C)=CCC=C(C)CCC=C(C)C	inactive
CCCCCC(C)O (centres undefined)	inactive
CC(=O)OCc1ccc2c(c1)OCO2	inactive
CSSCc1ccco1	inactive
CCCCCCC(C=O)=Cc1ccccc1	inactive
CC(=O)C=CC1=C(C)CCCC1(C)C	inactive
CCc1ccc(O)cc1	inactive
C=C(C)C1CCC2(C)OC2C1 (centres undefined)	inactive
CCCCCOC(=O)CCC	inactive
CCCCCC(C=O)=Cc1ccccc1	inactive
CC(C)CCN	inactive
CCCCCC(=Cc1ccccc1)C(OC)OC	inactive
CCC=CCCCCC=O	active
O=C(O)CCCCCCCCC(=O)O	inactive
CCc1ccccc1O	inactive
C=C(C)C1CCC(C)C(O)C1 (centres undefined)	inactive
